According to publication PMC2819552 (Biochimica et biophysica acta, 2009):
Where “and” joins values, the source holds several entries; their conditions need not be identical. Identical values can stand only once. Like-named read-outs stand apart in the source and are kept apart here.

Columns and labels:
[1] = test system: H. anomala cells (alternative oxidase pathway); assay: Induction of cyanide-resistant respiration in H. anomala cells; assay type: cell-based, Hansenula (Pichia) anomala; conditions: 10 μM inhibitor, cells shaken aerobically at 30°C for 2 hours; None = 0.181
[2] = test system: cytochrome b in H. anomala mitochondria; assay: Reduction of cytochrome b in H. anomala mitochondria; assay type: biochemical, Hansenula (Pichia) anomala
[3] = test system: H. anomala mitochondria; assay: Superoxide anion generation in H. anomala mitochondria; assay type: biochemical, Hansenula (Pichia) anomala
Outline: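 Pre-incubated at 30°C in a chemiluminescence reader, then succinate added and inhibitors added in sequence. Read-out was the chemiluminescence peak-height increase sensitive to 0.5 µM superoxide dismutase.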

[4] = molecular target: purified bovine cytochrome bc1 complex (Bos taurus, UniProt P00157+P13272); assay: Cytochrome reduction by DBH2 in purified bovine cytochrome bc1 complex; assay type: biochemical
[5] = molecular target: T1, Rb. capsulatus cytochrome bc1 complex (Rhodobacter capsulatus, UniProt D5ANZ2+D5ANZ3); assay type: biochemical; conditions: for Inhibition of re-reduction of cytochromes c (Qo site forward reaction): pH 7.0, Eh 100 mV
T1 sequence (D5ANZ3 1-437): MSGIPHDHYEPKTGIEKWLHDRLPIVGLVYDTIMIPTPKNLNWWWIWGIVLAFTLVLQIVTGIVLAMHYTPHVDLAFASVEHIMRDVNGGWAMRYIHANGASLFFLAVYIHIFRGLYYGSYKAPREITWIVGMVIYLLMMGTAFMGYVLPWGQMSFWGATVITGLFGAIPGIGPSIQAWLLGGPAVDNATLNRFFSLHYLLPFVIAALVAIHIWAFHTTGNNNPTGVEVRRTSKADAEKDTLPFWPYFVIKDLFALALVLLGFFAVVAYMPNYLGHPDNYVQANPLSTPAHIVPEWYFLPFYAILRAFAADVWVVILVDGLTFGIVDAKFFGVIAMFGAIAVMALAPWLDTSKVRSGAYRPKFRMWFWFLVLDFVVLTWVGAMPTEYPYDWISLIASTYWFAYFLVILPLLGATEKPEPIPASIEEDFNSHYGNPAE
T1 sequence (D5ANZ2 1-191): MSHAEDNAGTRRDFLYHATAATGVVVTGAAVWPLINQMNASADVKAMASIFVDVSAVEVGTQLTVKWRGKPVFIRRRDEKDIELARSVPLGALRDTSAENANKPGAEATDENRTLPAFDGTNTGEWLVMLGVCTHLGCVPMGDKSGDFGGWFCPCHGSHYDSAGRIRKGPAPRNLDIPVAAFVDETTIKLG
T1 sequence (D5ANZ4 22-279 partner): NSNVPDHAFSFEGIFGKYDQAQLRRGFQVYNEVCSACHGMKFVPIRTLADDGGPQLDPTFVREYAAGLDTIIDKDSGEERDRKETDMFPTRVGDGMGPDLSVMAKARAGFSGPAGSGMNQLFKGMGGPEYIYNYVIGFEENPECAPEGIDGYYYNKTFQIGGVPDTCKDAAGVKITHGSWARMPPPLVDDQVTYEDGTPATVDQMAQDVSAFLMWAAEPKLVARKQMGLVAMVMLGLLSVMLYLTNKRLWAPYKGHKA
Outline: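 Rb. capsulatus chromatophores normalised to reaction centre (0.28 µM), with redox mediators and 2.5 µM valinomycin. Qo forward: 50 mM MOPS pH 7.0, 100 mM KCl, Eh 100 mV. Qi reverse: 50 mM glycine-NaOH pH 9.5, 100 mM KCl, 10 µM myxothiazol, Eh 125 mV.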

[6] = molecular target: T2, Rieske iron-sulfur protein of Rb. capsulatus cytochrome bc1 complex (Rhodobacter capsulatus, UniProt D5ANZ2+D5ANZ3); assay: EPR spectra of the reduced Rieske iron-sulfur protein in chromatophore membranes; assay type: binding; conditions: 10 to 30 μM inhibitor, ascorbate-reduced chromatophore membranes, 20 K
T2 sequence (D5ANZ3 1-437): T1 sequence (D5ANZ3 1-437)
T2 sequence (D5ANZ2 1-191): T1 sequence (D5ANZ2 1-191)
T2 sequence (D5ANZ4 22-279 partner): T1 sequence (D5ANZ4 22-279 partner)

[7] = test system: rat liver mitochondria; assay: Succinate-dependent O2 uptake activity in rat liver mitochondria; assay type: biochemical
[8] = 10 μM antimycin A3 added after 15 mM succinate + 10 μM ascochlorin
[9] = 10 μM inhibitor added after 15 mM succinate
[10] = 10 μM inhibitor added after 15 mM succinate + 10 μM antimycin A3

CCCC[C@H]1C(=O)O[C@H](C)[C@H](NC(=O)c2cccc(NC=O)c2O)C(=O)O[C@@H](C)[C@@H]1OC(=O)CC(C)C [Antimycin A3]
CN−-resistant O2 uptake activity [1]: 7.77 nmol O2/min/mg wet cells | ΔA 560–575 × 10^2 (cytochrome b reduction) [2, 8]: 0.94 | ΔA 560–575 × 10^2 (cytochrome b reduction) ([2]; 10 μM antimycin A3 added after 15 mM succinate + 10 μM myxothiazol): 1.08 | ΔA 560–575 × 10^2 (cytochrome b reduction) [2, 9]: 1.27 and 1.28 | Chemiluminescence Intensity (superoxide anion generation) [3, 8]: 3.6 10^5 counts/min | Chemiluminescence Intensity (superoxide anion generation) [3, 9]: 8.8 10^5 counts/min and 9.1 10^5 counts/min

CC(/C=C/[C@@]1(C)[C@H](C)CCC(=O)[C@@H]1C)=C\Cc1c(O)c(Cl)c(C)c(C=O)c1O [Ascochlorin]
CN−-resistant O2 uptake activity [1]: 7.42 nmol O2/min/mg wet cells | ΔA 560–575 × 10^2 (cytochrome b reduction) [2, 9]: 0.92 | ΔA 560–575 × 10^2 (cytochrome b reduction) [2, 10]: 0.85 | Chemiluminescence Intensity (superoxide anion generation) [3, 9]: 2.6 10^5 counts/min | Chemiluminescence Intensity (superoxide anion generation) [3, 10]: 4.6 10^5 counts/min | Extent of rapid reduction of cytochrome c1 ([4]; 3 μM bovine bc1, 31 μM ascochlorin, DBH2 25 μM, by the first spectrum): about 20% | Rapid reduction of cytochrome bH and c1 ([4]; ascochlorin and antimycin both present, 240 μM ascochlorin): about half | Further decrease of the extent of the fast reactions ([4]; ascochlorin increased from 31 to 360 μM, compared to Fig. 4C): about a factor of two | Inhibition of re-reduction of cytochromes c (Qo site forward reaction) ([5]; 1 μM): partially | Inhibition of re-reduction of cytochromes c (Qo site forward reaction) ([5]; 10 μM): fully | Inhibition of Qi site-mediated cytochrome b reduction (reverse reaction) ([5]; 1 or 10 μM, 10 μM myxothiazol, pH 9.5, Eh 125 mV): completely inhibited | Effect on the Rieske ISP gx EPR transition [6]: changes the gx transition

O=C1C(O)=C([C@H]2CC[C@H](c3ccc(Cl)cc3)CC2)C(=O)c2ccccc21 [Atovaquone]
CN−-resistant O2 uptake activity [1]: 0.202 nmol O2/min/mg wet cells

CC(=CCc1c(O)cc(C)c(C=O)c1O)CCC1(C)C(C)CCC(=O)C1C (centres unmarked) [LL-Z1272 ε]
Inhibition relative to that seen using ascochlorin [7]: about 1/300

CO/C(=C/C(N)=O)[C@H](C)[C@H](/C=C/c1csc(-c2csc([C@@H](C)/C=C/C=C/C(C)C)n2)n1)OC [Myxothiazol]
CN−-resistant O2 uptake activity [1]: 0.375 nmol O2/min/mg wet cells | ΔA 560–575 × 10^2 (cytochrome b reduction) [2, 9]: 1.16 | ΔA 560–575 × 10^2 (cytochrome b reduction) [2, 10]: 1.03 | Chemiluminescence Intensity (superoxide anion generation) [3, 10]: 5.4 10^5 counts/min

CCCCCCCCCC1=C(O)C(=O)c2scnc2C1=O [NHDBT, nonylhydroxydioxobenzothiazole]
CN−-resistant O2 uptake activity [1]: 0.225 nmol O2/min/mg wet cells

C/C=C(C)/C=C/C=C/[C@H](OC)[C@@H](C)[C@@H](OC)[C@@H](C)CCc1oc2c(O)c(OC)cc(OC)c2c(=O)c1C [Stigmatellin]
CN−-resistant O2 uptake activity [1]: 0.433 nmol O2/min/mg wet cells

CCCCCC[C@H]1C(=O)O[C@H](C)[C@H](NC(=O)c2cccc(NC=O)c2O)C(=O)O[C@@H](C)[C@@H]1OC(=O)CC(C)C [antimycin A]
Extent of rapid reduction of cytochrome bL ([4]; 3 μM bovine bc1, 30 μM antimycin A, DBH2 25 μM): about 20% | Level of cytochrome b reduction after reoxidation ([4]; 30 μM antimycin A, within a few minutes): about 10%

Funiculosin
CN−-resistant O2 uptake activity [1]: 3.12 nmol O2/min/mg wet cells
